Screening results as filed in PubChem.
M5 PAM = positive allosteric modulators of human muscarinic M5 receptor | P08912 | CHO-K1 hM5, Fluo-8 calcium, ACh EC20 PAM; 0% = ACh EC20, 100% = ACh EC100 | activation, % at 3 µM | 0.3% of 360,000 active | AID 624038;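 active = activation above the run cutoff, the mean activation of all test compounds plus 3 SD, cut at about 18% in these data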
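Replicates: One well per compound, no replicates | System: Human M5 receptor in CHO-K1 cells | Benchmarks: Low control EC20 acetylcholine (0%), high control EC100 acetylcholine (100%) | Probe or stimulus: Acetylcholine, EC20 level | Times: Fluo-8 loading 80 min at 37 °C plus 30 min room temperature | Signal: Intracellular calcium via Fluo-8 fluorescence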
M4 ag = agonists of human muscarinic M4 receptor (CHRM4); P08173; CHO-K1 hM4/Gqi5, Fluo-8 calcium fluorescence; vehicle 0%, full acetylcholine response 100%; activation, % at 3 µM; 0.14% of 360,000 active; AID 624127;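 active = activation above the run mean over all test wells plus 3 SD, cut at about 32% in these data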;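 also: peak over basal fluorescence ratio per well then scaled between controls; 0% = DMSO wells and 100% = acetylcholine at EC100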
Target sequence (P08173 whole entry, looked up): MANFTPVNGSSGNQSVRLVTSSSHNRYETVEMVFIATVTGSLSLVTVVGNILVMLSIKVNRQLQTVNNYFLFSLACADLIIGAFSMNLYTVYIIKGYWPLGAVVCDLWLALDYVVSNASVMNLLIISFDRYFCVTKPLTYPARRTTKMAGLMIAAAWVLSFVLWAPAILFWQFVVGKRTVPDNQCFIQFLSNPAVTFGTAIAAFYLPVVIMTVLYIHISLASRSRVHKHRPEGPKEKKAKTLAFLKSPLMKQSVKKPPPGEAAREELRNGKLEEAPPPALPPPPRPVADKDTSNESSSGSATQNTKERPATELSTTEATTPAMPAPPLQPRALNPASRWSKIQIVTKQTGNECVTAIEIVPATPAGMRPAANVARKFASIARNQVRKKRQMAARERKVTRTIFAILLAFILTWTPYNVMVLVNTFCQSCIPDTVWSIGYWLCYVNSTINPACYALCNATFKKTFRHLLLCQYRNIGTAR
CHRM5 antagonist = antagonists of human muscarinic M5 receptor (CHRM5); CHO-hM5 cells, Fluo-8 calcium fluorescence, ACh EC80; 0.59% of 360,000 active; inhibition, % at 3 µM;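 active = inhibition above a per-plate cutoff, the mean of that plate's test compounds plus 3 SD, cut at about 27% in these data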;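 also: 0% = acetylcholine EC80 with DMSO and 100% = DMSO without agonist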
CHRM4 PAM = potentiates acetylcholine response at human M4 receptor | P08173 | CHO-K1 hM4/Gqi5, Fluo-8 calcium fluorescence, ACh EC20; 0% = ACh EC20, 100% = maximal ACh | activation, % at 3 µM | 0.4% of 360,000 active;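 active = activation above its plate's cutoff, the mean activation of sample wells plus 3 SD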
M5 ag = agonists of human muscarinic M5 receptor (CHRM5); activation, % at 3 µM; CHO-K1 hM5 cells, Fluo-8 calcium fluorescence; 0% DMSO wells, 100% maximal acetylcholine response; AID 624037; 0.19% of 360,000 active; P08912;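 active = activation above the run's mean over test compounds plus 3 SD, cut at about 23% in these data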;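 also: signal is peak over basal fluorescence ratio across the kinetic read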
M4 antag = blocks acetylcholine activation of human M4 receptor | P08173 | CHO-hM4 cells, ACh EC80, Fluo-8 calcium fluorescence | inhibition, % at 3 µM | 0.73% of 360,000 active;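 active = inhibition above its plate's cutoff, the mean inhibition of sample wells plus 3 SD, cut at about 27% in these data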;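 also: 0% = acetylcholine EC80 with DMSO and 100% = DMSO without agonist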
Starred values were filed as active, the others as inactive. The list is not random: actives were taken first. Their share in the collection is about 1.8%.

SMILES	M5 PAM	M4 ag	CHRM5 antagonist	CHRM4 PAM	M5 ag	M4 antag
O=C(NNC(=O)c1cccc2ccccc12)c1ccc(-c2ccccc2)cc1	-16	20	6	-9	-2	-7
O=[N+]([O-])c1cc(C(F)(F)F)ccc1SCC(O)CO (centres undefined)	26*	2	17	14	9	-13
O=C(c1ccccc1)N1CCN(C(=O)c2ccc3c(c2)OCCO3)CC1	5	0	7	-5	3	7
N#Cc1ccc(C(CC(=O)O)N2Cc3ccccc3C2=O)cc1 (centres undefined)	0	1	0	-3	0	14
O=S1(=O)CC(N2CCCCC2)CN1C1CCCCC1 (centres undefined)	-5	2	12	8	2	-10
Cc1ccc(NC(=S)NC(=O)c2ccc(-c3ccc(Cl)cc3)o2)c(O)c1	-2	0	-3	11	-1	-4
COc1ccccc1NC(=O)CSc1nnc(COc2ccccc2C)o1	4	3	6	-24	-4	100*
COC(=O)C[C@H]1C[C@H]2c3cc(NC(=O)Nc4ccc(F)cc4)ccc3O[C@H]2[C@@H](CO)O1	-9	7	6	-2	1	-12
Cc1cc(N/C(=N\S(=O)(=O)c2ccc(F)cc2F)c2ccccc2)no1	3	1	2	20*	1	-9
CN(c1ccccc1)S(=O)(=O)c1cccc(C(=O)NC2CCCCC2)c1	1	5	-2	3	-2	-4
COc1ccc(C(=O)C2CCCN(Cc3cn(C)nc3-c3ccccc3)C2)cc1F (centres undefined)	-6	82*	5	-24	-2	40*
CCNC(=O)C1(C)CCN(C(=O)c2cccc(C#N)c2)C1 (centres undefined)	1	1	1	9	0	-1
COc1ccc(N2C(=O)C(Cl)=C(Nc3ccc(OC)cc3OC)C2=O)cc1	19*	0	-1	4	4	-4
COc1ccc(OC)c(NC(=O)NNC(=O)COc2ccc(-c3ccccc3)cc2)c1	9	1	-19	-2	-1	2
Cc1cccc(N(C)C(=O)C2CCCN2S(=O)(=O)c2cccc3nsnc23)c1 (centres undefined)	2	0	-1	9	3	29*
CCc1ccc(-c2csc(NC(=O)C3=COCCO3)n2)cc1	-2	0	9	4	12	1
Cc1ccccc1C(=O)NC(NC(=S)Nc1ccc(S(N)(=O)=O)cc1)C(Cl)(Cl)Cl (centres undefined)	2	2	11	24*	0	4
O=C(c1c[nH]c(C(=O)C(Cl)(Cl)Cl)c1)c1ccc(F)cc1F	-12	22	28*	-2	0	0
CN(C)CCC(c1ccccc1)c1ccccn1 (centres undefined)	-17	1	15	-9	-1	14
Nc1[nH]n2c(=O)cc(-c3ccccc3)nc2c1N=Nc1ccccc1	0	0	11	-1	-2	14
CC1(C)Cc2c(c(N3CCOCC3)nc3sc(C(=O)Nc4ccccc4)c(N)c23)CO1	3	5	-7	5	0	-13
O=C(Nc1nnc([C@@H]2C[C@H](O)[C@@H](CO)O2)s1)c1cccc2ccccc12	0	0	-8	-4	1	4
Cc1cc(NC(=O)c2cc([N+](=O)[O-])cc([N+](=O)[O-])c2)no1	1	2	10	15*	3	2
Cc1onc(-c2ccccc2)c1C(=O)Nc1nnc(-c2ccncc2)s1	14	-1	-15	31*	10	4
COC(=O)Cn1ccnc1[N+](=O)[O-]	-2	-2	-1	0	1	-5
SMILES	M5 PAM	M4 ag	CHRM5 antagonist	CHRM4 PAM	M5 ag	M4 antag
Cc1cc(C)n(CCN(C)C(=O)C2CCC(=O)N(CCc3cccc(F)c3)C2)n1 (centres undefined)	-3	1	0	3	-4	0
CC(=O)N1CCOc2ccc(S(=O)(=O)N(C)c3ccc(C)cc3)cc21	-8	6	6	2	-4	29*
O=C(Cc1ccccc1)N/N=C/c1cc(Br)c(Br)o1	-7	-1	5	28*	1	-9
Cc1c(C(=O)N2CCC(C)(C(=O)NS(=O)(=O)C3CC3)C2)oc2ccccc12 (centres undefined)	2	1	4	17*	-1	-8
Cc1n[nH]c(C)c1CCCCOc1ccccc1[N+](=O)[O-]	-24	13	34*	-13	-6	13
CCCCn1c(Cc2ccccc2)n[nH]c1=S	-19	0	39*	-28	-7	83*
CCOC(=O)c1ccc(NC(=O)c2nc[nH]c2C(=O)N(CC)CC)cc1	4	2	2	22*	3	-5
O=C(NC(NC(=S)Nc1ccccc1)C(Cl)(Cl)Cl)c1cccc(Cl)c1 (centres undefined)	-10	13	44*	-5	7	9
CCOc1ccc(NC(=O)CN2C(=O)S/C(=C/c3cccn3C)C2=O)cc1	-16	2	28*	-5	-4	1
O=C(NCCc1c[nH]c2ccccc12)C(=O)Nc1cc2c3c(c1)CC(=O)N3CCC2	-7	9	9	-1	4	0
CCCCn1c(N)c(N(CCC(C)C)C(=O)c2ccc3c(c2)OCO3)c(=O)[nH]c1=O	-3	1	4	12	-2	-11
COc1ccc(NC(=O)CN(C)C(=O)C2CCCO2)cc1 (centres undefined)	-2	0	17	0	2	2
CCCCCCCCCCCCCCCC[N+](C)(C)CCl	-45	2	29*	-10	-11	35*
Cc1ccc(S(=O)(=O)Nc2cc(S(=O)(=O)N3CCOCC3)ccc2NCC2CCCO2)cc1 (centres undefined)	13	2	-7	7	2	-2
COCCC(=O)N1CCCC(CNS(=O)(=O)c2ccc(OC)cc2)C1 (centres undefined)	2	1	6	2	5	-5
Cc1c(Cl)cccc1NC(=S)N1CCCCCC1	12	0	-3	5	-2	-3
CC(=O)Nc1c(Cl)cnn(-c2ccccc2)c1=O	22*	1	-11	-6	0	-13
Cc1cccc(NC(=O)C(=O)C2C(=O)Nc3ccccc32)c1 (centres undefined)	19*	2	-6	0	2	15
Cc1cc(N2Cc3ccccc3C2)ccc1C=O	-5	2	38*	-7	15	-6
C/C(=N\NC(N)=S)c1ccc(Cl)s1	1	1	7	-1	1	6
CCOC(=O)c1sc(NC(=O)Nc2cccc(Cl)c2)cc1C	-18	17	37*	-24	7	38*
Cc1ccc(C)c(N2CCN(c3ccc4cc(S(=O)(=O)N5CCCCC5)ccc4n3)CC2)c1	18*	3	-22	8	-2	-20
Cn1ccc(C(=O)N/N=C/c2c[nH]c3ccccc23)n1	28*	3	-3	-1	1	-23
Cc1ccc(C(=O)N2CCc3cc4c(cc3C2C)OCCCO4)cc1 (centres undefined)	1	6	1	-16	-6	0
